Measurements published in article PMC2738612 (Biochemistry, 2009).

Key:
MMP-2 CBD modules = settings: cited from earlier work
[1] = molecular target: denatured type I collagen (gelatin), rat tail (rat, UniProt P02454 152-1207; P02466 86-1125); experiment: SPR
[2] = system: gelatin (denatured type I collagen); experiment: Surface plasmon resonance binding to immobilized gelatin; set-up: species or system rat; settings: 1 µM analyte, Biacore buffer pH 7.4; compared to WT CBD
native type I collagen = experiment: Surface plasmon resonance binding to immobilized native type I collagen; set-up: species or system rat; settings: 1 µM analyte, Biacore buffer pH 7.4; compared to WT CBD
How it was run: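 Native non-pepsin-treated acid-soluble rat tail type I collagen in 10 mM sodium acetate, pH 4.5, was amine-coupled to EDC/NHS-activated CM5 chips at ~3000 RU, then ethanolamine-blocked; an uncoated flow cell served as control. Analytes at 1 µM in 10 mM HEPES, 150 mM NaCl, 0.005% P20, pH 7.4, flowed at 5 µl/min for 6 min. RU were averaged over 5 s before injection end. Chips were regenerated with 6 M guanidine-HCl, with WT CBD run at the start and end of each series.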

Chain of denatured type I collagen (gelatin), rat tail (P02454 152-1207, chain 1 of 2): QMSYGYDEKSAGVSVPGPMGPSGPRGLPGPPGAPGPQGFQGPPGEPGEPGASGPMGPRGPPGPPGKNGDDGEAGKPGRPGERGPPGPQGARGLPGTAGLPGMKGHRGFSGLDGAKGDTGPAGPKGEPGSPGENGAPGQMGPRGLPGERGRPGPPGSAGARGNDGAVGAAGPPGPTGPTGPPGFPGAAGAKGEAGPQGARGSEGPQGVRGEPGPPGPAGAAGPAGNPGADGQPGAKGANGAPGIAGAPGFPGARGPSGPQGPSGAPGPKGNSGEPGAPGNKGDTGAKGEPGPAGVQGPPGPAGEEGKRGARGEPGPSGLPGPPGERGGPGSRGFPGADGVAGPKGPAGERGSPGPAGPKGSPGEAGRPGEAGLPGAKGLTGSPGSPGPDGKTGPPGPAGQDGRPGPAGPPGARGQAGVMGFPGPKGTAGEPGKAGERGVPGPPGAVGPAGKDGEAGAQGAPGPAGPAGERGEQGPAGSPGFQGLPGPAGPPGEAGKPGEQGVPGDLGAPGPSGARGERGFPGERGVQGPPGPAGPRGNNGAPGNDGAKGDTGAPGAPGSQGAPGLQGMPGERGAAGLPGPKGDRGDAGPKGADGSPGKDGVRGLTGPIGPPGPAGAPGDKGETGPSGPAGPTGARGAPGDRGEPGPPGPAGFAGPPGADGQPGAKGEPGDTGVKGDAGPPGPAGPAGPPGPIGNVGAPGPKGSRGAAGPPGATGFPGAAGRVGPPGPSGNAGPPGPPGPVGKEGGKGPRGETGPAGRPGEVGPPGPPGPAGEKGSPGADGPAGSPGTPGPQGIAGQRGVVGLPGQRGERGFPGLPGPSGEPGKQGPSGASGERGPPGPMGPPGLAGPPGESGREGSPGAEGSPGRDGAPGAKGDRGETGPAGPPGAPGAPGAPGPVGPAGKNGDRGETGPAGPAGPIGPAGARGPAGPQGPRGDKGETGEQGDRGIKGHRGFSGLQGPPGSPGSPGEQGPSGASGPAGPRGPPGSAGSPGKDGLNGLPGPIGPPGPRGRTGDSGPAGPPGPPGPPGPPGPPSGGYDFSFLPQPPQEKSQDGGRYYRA
Chain of denatured type I collagen (gelatin), rat tail (P02466 86-1125, chain 2 of 2): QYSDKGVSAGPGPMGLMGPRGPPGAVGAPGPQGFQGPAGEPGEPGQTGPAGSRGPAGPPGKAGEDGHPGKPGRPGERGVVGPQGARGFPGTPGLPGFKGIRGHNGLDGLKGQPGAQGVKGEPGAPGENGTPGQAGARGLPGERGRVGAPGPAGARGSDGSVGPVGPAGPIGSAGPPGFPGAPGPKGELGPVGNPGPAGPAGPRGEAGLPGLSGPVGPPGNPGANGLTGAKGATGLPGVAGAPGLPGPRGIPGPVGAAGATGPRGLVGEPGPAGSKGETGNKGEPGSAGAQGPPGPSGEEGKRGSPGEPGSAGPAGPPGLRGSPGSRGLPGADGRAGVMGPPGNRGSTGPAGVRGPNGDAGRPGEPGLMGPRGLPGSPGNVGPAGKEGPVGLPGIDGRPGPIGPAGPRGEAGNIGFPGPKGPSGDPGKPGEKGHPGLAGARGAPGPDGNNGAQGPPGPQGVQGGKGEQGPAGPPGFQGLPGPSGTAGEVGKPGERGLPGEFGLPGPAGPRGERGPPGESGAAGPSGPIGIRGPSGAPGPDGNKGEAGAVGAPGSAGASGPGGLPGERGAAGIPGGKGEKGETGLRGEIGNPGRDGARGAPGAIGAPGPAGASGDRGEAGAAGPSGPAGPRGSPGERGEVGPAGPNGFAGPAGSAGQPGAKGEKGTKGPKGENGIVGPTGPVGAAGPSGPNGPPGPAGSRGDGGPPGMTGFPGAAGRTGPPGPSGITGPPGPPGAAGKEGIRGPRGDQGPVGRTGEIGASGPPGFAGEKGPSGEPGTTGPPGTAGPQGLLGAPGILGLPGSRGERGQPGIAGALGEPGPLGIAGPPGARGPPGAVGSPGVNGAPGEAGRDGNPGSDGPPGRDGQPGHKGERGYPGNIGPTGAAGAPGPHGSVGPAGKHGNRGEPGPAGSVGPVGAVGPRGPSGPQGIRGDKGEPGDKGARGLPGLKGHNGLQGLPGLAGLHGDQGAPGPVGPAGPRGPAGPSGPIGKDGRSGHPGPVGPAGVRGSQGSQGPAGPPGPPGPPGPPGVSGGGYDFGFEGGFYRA

Molecule	relative affinity of modules 1 and 2 versus module 3 for collagen-like peptide (MMP-2 CBD modules)	spectral perturbations of isolated CBD module 2 (MMP-2 CBD modules; early NMR study)	Kd [1] [µM]	binding to gelatin / denatured type I collagen (SPR, RU) [2]	binding to native type I collagen (SPR, RU) (native type I collagen)
(Pro-Pro-Gly)6	modules 1 and 2 have higher affinity	spectral perturbations of the surface-exposed aromatic residues Phe21, Tyr38, Trp40, Tyr47, Tyr53 and Phe55, as well as the neighboring Gly33-Gly37 segment	–	–	–
Recombinant collagen binding domain (CBD) from human MMP-2, wildtype (domain or fragment, 15N (or 15N and 13C) labelled for NMR; biotinylated for the microwell assay) VVRVKYGNADGEYCKFPFLFNGKEYNSCTDTGRSDGFLWCSTTYNFEKDGKYGFCPHEALFTMGGNAEGQPCKFPFRFQGTSYDSCTTEGRTDGYRWCGTTEDYDRDKKYGFCPETAMSTVGGNSEGAPCVFPFTFLGNKYESCTSAGRSDGKMWCATTANYDDDRKWGFCPDQ	–	–	2.9	–	–
Y^329A: rCBD variant, single-point alanine substitution at Y^329, module 2 (protein, biotinylated for the microwell assay; left off: His tag, end not stated, state not stated) APSPIIKFPGDVAPKTDKELAVQYLNTFYGCPKESCNLFVLKDTLKKMQKFFGLPQTGDLDQNTIETMRKPRCGNPDVANYNFFPRKPKWDKNQITYRIIGYTPDLDPETVDDAFARAFQVWSDVTPLRFSRIHDGEADIMINFGRWEHGDGYPFDGKDGLLAHAFAPGTGVGGDSHFDDDELWTLGEGQVVRVKYGNADGEYCKFPFLFNGKEYNSCTDTGRSDGFLWCSTTYNFEKDGKYGFCPHEALFTMGGNAEGQPCKFPFRFQGTSYDSCTTEGRTDGYRWCGTTEDYDRDKKAGFCPETAMSTVGGNSEGAPCVFPFTFLGNKYESCTSAGRSDGKMWCATTANYDDDRKWGFCPDQGYSLFLVAAHEFGHAMGLEHSQDPGALMAPIYTYTKNFRLSQDDIKGIQELYGASPDIDLGTGPTPTLGPVTPEICKQDIVFDGIAQIRGEIFFFKDRFIWRTVTPRDKPMGPLLVATFWPELPEKIDAVYEAPQEEKAVFFAGNEYWIYSASTLERGYPKPLTSLGLPPDVQRVDAAFNWSKNKKTYIFAGDKFWRYNEVKKKMDPGFPKLIADAWNAIPDNLDAVVDLQGGGHSYFFKGAYYLKLENQSLKSVKFGSIKSDWLGC	–	–	–	strong reduction in binding	strong reduction in binding
R^368A: rCBD variant, single-point alanine substitution at R^368, module 3 (protein, biotinylated for the microwell assay; left off: His tag, end not stated, state not stated) APSPIIKFPGDVAPKTDKELAVQYLNTFYGCPKESCNLFVLKDTLKKMQKFFGLPQTGDLDQNTIETMRKPRCGNPDVANYNFFPRKPKWDKNQITYRIIGYTPDLDPETVDDAFARAFQVWSDVTPLRFSRIHDGEADIMINFGRWEHGDGYPFDGKDGLLAHAFAPGTGVGGDSHFDDDELWTLGEGQVVRVKYGNADGEYCKFPFLFNGKEYNSCTDTGRSDGFLWCSTTYNFEKDGKYGFCPHEALFTMGGNAEGQPCKFPFRFQGTSYDSCTTEGRTDGYRWCGTTEDYDRDKKYGFCPETAMSTVGGNSEGAPCVFPFTFLGNKYESCTSAGASDGKMWCATTANYDDDRKWGFCPDQGYSLFLVAAHEFGHAMGLEHSQDPGALMAPIYTYTKNFRLSQDDIKGIQELYGASPDIDLGTGPTPTLGPVTPEICKQDIVFDGIAQIRGEIFFFKDRFIWRTVTPRDKPMGPLLVATFWPELPEKIDAVYEAPQEEKAVFFAGNEYWIYSASTLERGYPKPLTSLGLPPDVQRVDAAFNWSKNKKTYIFAGDKFWRYNEVKKKMDPGFPKLIADAWNAIPDNLDAVVDLQGGGHSYFFKGAYYLKLENQSLKSVKFGSIKSDWLGC	–	–	–	strong reduction in binding	strong reduction in binding
W^374A: rCBD variant, single-point alanine substitution at W^374, module 3 (protein, biotinylated for the microwell assay; left off: His tag, end not stated, state not stated) APSPIIKFPGDVAPKTDKELAVQYLNTFYGCPKESCNLFVLKDTLKKMQKFFGLPQTGDLDQNTIETMRKPRCGNPDVANYNFFPRKPKWDKNQITYRIIGYTPDLDPETVDDAFARAFQVWSDVTPLRFSRIHDGEADIMINFGRWEHGDGYPFDGKDGLLAHAFAPGTGVGGDSHFDDDELWTLGEGQVVRVKYGNADGEYCKFPFLFNGKEYNSCTDTGRSDGFLWCSTTYNFEKDGKYGFCPHEALFTMGGNAEGQPCKFPFRFQGTSYDSCTTEGRTDGYRWCGTTEDYDRDKKYGFCPETAMSTVGGNSEGAPCVFPFTFLGNKYESCTSAGRSDGKMACATTANYDDDRKWGFCPDQGYSLFLVAAHEFGHAMGLEHSQDPGALMAPIYTYTKNFRLSQDDIKGIQELYGASPDIDLGTGPTPTLGPVTPEICKQDIVFDGIAQIRGEIFFFKDRFIWRTVTPRDKPMGPLLVATFWPELPEKIDAVYEAPQEEKAVFFAGNEYWIYSASTLERGYPKPLTSLGLPPDVQRVDAAFNWSKNKKTYIFAGDKFWRYNEVKKKMDPGFPKLIADAWNAIPDNLDAVVDLQGGGHSYFFKGAYYLKLENQSLKSVKFGSIKSDWLGC	–	–	–	strong reduction in binding	strong reduction in binding
Y^381A: rCBD variant, single-point alanine substitution at Y^381, module 3 (protein, biotinylated for the microwell assay; left off: His tag, end not stated, state not stated) APSPIIKFPGDVAPKTDKELAVQYLNTFYGCPKESCNLFVLKDTLKKMQKFFGLPQTGDLDQNTIETMRKPRCGNPDVANYNFFPRKPKWDKNQITYRIIGYTPDLDPETVDDAFARAFQVWSDVTPLRFSRIHDGEADIMINFGRWEHGDGYPFDGKDGLLAHAFAPGTGVGGDSHFDDDELWTLGEGQVVRVKYGNADGEYCKFPFLFNGKEYNSCTDTGRSDGFLWCSTTYNFEKDGKYGFCPHEALFTMGGNAEGQPCKFPFRFQGTSYDSCTTEGRTDGYRWCGTTEDYDRDKKYGFCPETAMSTVGGNSEGAPCVFPFTFLGNKYESCTSAGRSDGKMWCATTANADDDRKWGFCPDQGYSLFLVAAHEFGHAMGLEHSQDPGALMAPIYTYTKNFRLSQDDIKGIQELYGASPDIDLGTGPTPTLGPVTPEICKQDIVFDGIAQIRGEIFFFKDRFIWRTVTPRDKPMGPLLVATFWPELPEKIDAVYEAPQEEKAVFFAGNEYWIYSASTLERGYPKPLTSLGLPPDVQRVDAAFNWSKNKKTYIFAGDKFWRYNEVKKKMDPGFPKLIADAWNAIPDNLDAVVDLQGGGHSYFFKGAYYLKLENQSLKSVKFGSIKSDWLGC	–	–	–	strong reduction in binding	strong reduction in binding
